The values that follow come from ChEMBL document CHEMBL1629677, “A small-molecule dengue virus entry inhibitor” (Antimicrob Agents Chemother, 2009).

Structures are written as SMILES. Calls of active or inactive are those of the source. No cut-off for these calls is given here.

In data set [1] the test system is Dengue virus. In words: Antiviral activity against Dengue virus NGC infected in human A549 cells assessed as colocalization of virus measured as E protin signal after 2 hrs by confocal microscopy. In kind it is functional, organism-based. The method, boiled down:
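Virus pre-incubated with biotinylated compound, then passed through a gel-filtration spin column. Eluate used to infect A549 cells on coverslips for 2 h at 37°C. Cells fixed in formaldehyde for 15 min, compound detected with streptavidin-FITC and virus with anti-E antibody. Confocal microscopy.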

For data set [2], the system named is Dengue virus. The data set is described as follows: Antiviral activity against Dengue virus NGC infected in human A549 cells assessed as decrease in viral E protein production after 48 hrs by CFI assay. The following applies: A549, 48 h. Type of data set: functional, organism-based. A digest of the protocol:
(§1)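 A549 or BHK21 cells at 2 x 10^4/well grown overnight, then infected at MOI 0.3 with compound dilutions for 1 h at 37°C. Inoculum replaced by medium with compound for 48 h. Methanol-fixed, probed with anti-E antibody 4G2 and HRP anti-mouse IgG, developed with TMB, absorbance at 450 nm. EC50 by nonlinear regression of mean absorbance vs log concentration.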

Data set [3] in a line: Cytotoxicity against human A549 cells after 48 hrs by celltiter-glo luminescent cell viability assay. Type of data set: cell-based. The method, boiled down:
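A549 cells plated and compound added as in the immunodetection assay, then incubated for 48 h. Viability by CellTiter-Glo luminescence relative to DMSO-treated cells, giving CC50.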
A general note: Cellular ATP, detected with luciferase, serves as a proxy for viable cell number.

Data set [4] relates to Dengue virus. In words: Antiviral activity against 0.0001 MOI Dengue virus NGC infected in Cricetinae BHK21 cells assessed as decrease in viral E protein production […] by plaque reduction assay. Type of data set: functional, organism-based. The following applies: BHK-21. (In a plaque reduction assay, fewer plaques than in the control indicate reduced infectivity or spread.)

Data set [5] has as its system dengue virus type 1. The data set is described as follows: Antiviral activity against DENV-1 isolate My97-10245 infected in Cricetinae BHK21 cells assessed as decrease in viral E protein production after 48 hrs by CFI assay. In kind it is functional, organism-based. As to conditions: isolate My97-10245, BHK-21, 48 h. The method, boiled down:
as §1

Data set [6] deals with dengue virus type 3. The data set is described as follows: Antiviral activity against DENV-3 isolate My99-21531 infected in Cricetinae BHK21 cells assessed as decrease in viral E protein production after 48 hrs by CFI assay. In kind it is functional, organism-based. The following applies: isolate My99-21531, BHK-21, 48 h. A digest of the protocol: as §1
Data set [7] has as its system Dengue virus. The data set is described as follows: Antiviral activity against 25 MOI Dengue virus NGC infected in human A549 cells assessed as inhibition of NS3 protein production by CFI assay. In kind it is functional, organism-based. A digest of the protocol:
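A549 cells on coverslips infected at MOI 25 with or without compound for 7 h. Methanol-fixed and stained with anti-E 4G2 and anti-NS3 antibodies plus fluorescent secondaries, DAPI mounting. Immunofluorescence microscopy.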

Data set [8] concerns Dengue virus. The data set is described as follows: Binding affinity to Dengue virus particles by liquid chromatography. A digest of the protocol:
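Dengue virus (6 x 10^7 PFU) incubated with 5 µM compound at room temperature for 30 min, then loaded onto a gel-filtration spin column and centrifuged. Eluate analysed by LC-MS/MS in multiple-reaction-monitoring mode. Compound without virus run as a control.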

The test system of data set [9] is Dengue virus. The data set is described as follows: Antiviral activity against Dengue virus NGC infected in human A549 cells assessed as decrease in viral E protein production during early stage of virus life cucle by CFI assay. In kind it is functional, organism-based. As to conditions: TDE = time-dependent effect. A digest of the protocol:
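A549 cells infected at MOI 0.3 for 1 h at 37°C. Compound dilutions were present during infection only, after infection only, or throughout. Alternatively, a fixed concentration was added at 0–120 min after virus. E protein measured by immunodetection at 48 h. Duplicate wells in two experiments, or three independent experiments for the time course.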

Data set [10] deals with West Nile virus. The data set is described as follows: Antiviral activity against West nile virus B956 infected in Cricetinae BHK21 cells assessed as decrease in viral E protein production after 48 hrs by CFI assay. In kind it is functional, organism-based. As to conditions: B956, BHK-21, 48 h. A digest of the protocol: as §1
Data set [11] has as its system dengue virus type 4. The data set is described as follows: Antiviral activity against DENV-4 isolate My01-22713 infected in Cricetinae BHK21 cells assessed as decrease in viral E protein production after 48 hrs by CFI assay. The following applies: isolate My01-22713, BHK-21, 48 h. In kind it is functional, organism-based. The method, boiled down:
as §1

For data set [12], the system named is dengue virus type 2. The data set is described as follows: Antiviral activity against DENV-2 NGC infected in human A549 cells assessed as decrease in viral E protein production after 48 hrs by CFI assay. In kind it is functional, organism-based. The following applies: A549, 48 h. The method, boiled down:
as §1

The test system of data set [13] is dengue virus type 2. The data set is described as follows: Antiviral activity against DENV-2 NGC infected in Cricetinae BHK21 cells assessed as decrease in viral E protein production after 48 hrs by CFI assay. In kind it is functional, organism-based. The following applies: BHK-21, 48 h. The method, boiled down:
as §1

Data set [14] relates to Dengue virus. In words: Antiviral activity against Dengue virus NGC infected in human A549 cells assessed as viral antigen expression at 0.2 microM. Type of data set: functional.
The test system of data set [15] is Yellow fever virus. In words: Antiviral activity against Yellow fever virus 17D infected in human A549 cells assessed as decrease in viral E protein production after 48 hrs by CFI assay. The following applies: A549, 48 h. In kind it is functional, cell-based. A digest of the protocol:
as §1

In data set [16] the test system is Dengue virus. In words: Antiviral activity against Dengue virus NGC infected in human A549 cells assessed as change in endosomal pH at 0.2 microM by Lysosensor green DND189 accumulation assay. Type of data set: functional, organism-based. The method, boiled down:
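A549 cells on coverslips exposed to compound or bafilomycin A1 in Ham's F-12 with 2% FBS for 4 h at 37°C; 0.9% DMSO as control. Stained with 0.5 µM Lysosensor green DND-189 for 2 min at room temperature, washed, and imaged live by fluorescence microscopy.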

A short description of data set [17]: Antiviral activity against Japanese encephalitis virus Nakayama infected in Cricetinae BHK21 cells assessed as decrease in viral E protein production after 48 hrs by CFI assay. In kind it is functional, cell-based, Japanese encephalitis virus strain Nakayama. The following applies: BHK-21, 48 h. The method, boiled down:
as §1

Data set [18] relates to Dengue virus. The data set is described as follows: Antiviral activity against 25 MOI Dengue virus NGC infected in human A549 cells assessed as colocalized virus with endocytosed dextran by confocal microscopy. Type of data set: functional, organism-based. The method, boiled down:
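A549 cells on coverslips (1 x 10^5/well) infected at MOI 0.3? no: MOI 25 with 5 µM compound for 7 h. Rhodamine-dextran 20 mg/ml added for 20 min at 37°C, then methanol fixation and anti-E 4G2 staining with FITC secondary. Examined by confocal microscopy.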

In general, EC50 refers to the concentration that produces a half-maximal response. As for `O=C(CCCC[C@@H]1SC[C@H]2NC(=O)N[C@@H]12)NCCOCCOCCNc1nc(-c2ccc(-c3ccc(Cl)cc3)s2)c2ccccc2n1`, the result in data set [1] was inactive. For the same molecule, the EC50 in [2] was 0.234 µM.

As a reminder, the CC50 is the concentration that lowers cell viability or growth by half. As for `CC1(C)CC(Nc2nc(-c3ccc(-c4ccc(Cl)cc4)s3)c3ccccc3n2)CC(C)(C)N1`, the half-maximal cytotoxic concentration (CC50) at 48 h in data set [3] was 18.6 µM. For the same molecule, the EC50 was determined as 0.04 µM in data set [2] and 0.084 µM in data set [4].

With `Clc1ccc(-c2ccc(-c3nc(NCc4cccnc4)nc4ccccc34)s2)cc1`, the EC50 in data set [5] turned out to be 0.108 µM; in data set [6], 0.496 µM; in data set [10], 0.564 µM; in [2], 0.07 µM; in data set [11], 0.334 µM; in [12], 0.119 µM. Moreover, the EC50 is 0.068 µM in data set [13], 0.198 µM in data set [4], 0.47 µM in [15] and 1.42 µM in data set [17]. The result in data set [7], in [8] and in data set [18] was Active. Further, the Activity result is “tde” in [9] and >50% in data set [14]. For the same molecule, in [3], the cytotoxic concentration (CC50) at 48 h is > 20 µM. Further, in data set [16], the outcome was inactive.

Consider `CC1(C)CC(Nc2nccc(-c3ccc(-c4ccc(Cl)cc4)s3)n2)CC(C)(C)N1`, for which the CC50 at 48 h in data set [3] was > 20 µM. Besides, the values for the EC50 in data set [2] and in [4] were 0.27 µM and 0.32 µM, respectively.

Take `Clc1ccc(-c2ccc(-c3ccnc(N4CCNCC4)n3)s2)cc1`: the CC50 at 48 h in [3] was > 20 µM. The EC50 in data set [2] came out at 0.09 µM; in [4], 0.041 µM.

With `CC(=O)c1cccc(-c2ccc(-c3ccnc(NC4CC(C)(C)NC(C)(C)C4)n3)s2)c1`, in data set [3], the CC50 at 48 h is > 20 µM. For the same molecule, the 50% effective concentration (EC50) in data set [2] worked out at 0.9 µM; in data set [4], 0.3 µM.

Regarding `CC(C)(N)/C=C/c1cccc(-c2ccc(-c3ccnc(NC4CC(C)(C)NC(C)(C)C4)n3)s2)n1`, the CC50 at 48 h in data set [3] is > 20 µM. For the same molecule, the EC50 in [2] was determined as 1.69 µM; in [4], 0.31 µM.
